Only some compounds are listed: those with a hit (about 4.5% of all), similar ones and a draw of the others.
CHO parental Ca = ATP-evoked calcium signal inhibitors, parental CHO, primary screen, counter-screen for OX1R antagonist project, cell-based, fluorescence, Fluo-8 calcium dye; 0.63% of 330,000 active; parental CHO-K1, ATP-induced calcium, Fluo-8 fluorescence; inhibition, % at 5.6 µM;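 active = inhibition above that plate's mean sample inhibition plus 3 SD, cut at about 26% in these data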;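 also: 0% = ATP-challenged DMSO wells and 100% = DMSO wells without ATP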
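Assay system: parental CHO cells; Read-out basis: percent inhibition of ATP-evoked calcium rise, normalized to controls; Benchmarks: ATP and no-ATP DMSO wells; Compound dosing: single nominal dose of 5.6 µM per compound; Signal: Fluo-8 calcium dye fluorescence; Also added: ATP as calcium-mobilizing challenge; Repeats: singlicate.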
TAAR1 antag = human TAAR1 antagonists, primary screen, Fluo-8 calcium fluorescence, CHO RD-HGA16 cells; Trace amine-associated receptor 1 (Homo sapiens), Q96RJ0; antagonist; inhibition, % at 3 µM; 1.5% of 360,000 active; AID 624466, 2012;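 active = inhibition above a per-plate cutoff, the mean inhibition of test compounds on that plate plus 3 SD, cut at about 49% in these data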;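 also: 0% = DMSO plus EC80 beta-PEA response and 100% = DMSO alone without agonist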
Target sequence (Q96RJ0 whole entry, looked up): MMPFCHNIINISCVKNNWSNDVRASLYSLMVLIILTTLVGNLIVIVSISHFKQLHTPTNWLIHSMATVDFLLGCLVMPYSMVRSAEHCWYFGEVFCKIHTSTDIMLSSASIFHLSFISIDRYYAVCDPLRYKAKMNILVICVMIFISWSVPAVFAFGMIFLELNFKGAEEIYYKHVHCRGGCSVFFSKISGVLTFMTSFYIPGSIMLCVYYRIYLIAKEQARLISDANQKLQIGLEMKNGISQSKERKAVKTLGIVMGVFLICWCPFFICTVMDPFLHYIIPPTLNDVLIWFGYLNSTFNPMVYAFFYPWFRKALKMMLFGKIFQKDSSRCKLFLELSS
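Test system: RD-HGA16 CHO cells with stable hTAAR1 and Gα16 / Probe or stimulus: EC80 β-phenethylamine stimulus / Times: seeding 17-24 h prior, 75-min 37 °C, 30-min RT dye loading / Detection: Fluo-8 calcium-sensitive fluorescence / Read-out basis: % inhibition scaled between DMSO and EC80 PEA controls / Repeats: singlicate, one well per test compound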
GPR7 antag = GPR7 receptor antagonists, primary screen, cell-based, fluorescence, single concentration; GPR7-expressing cells, fluorescence antagonist assay; inhibition, % at 4.4 µM; 1.1% of 290,000 active; AID 1861, 2009; in the data active = inhibition above about 16%, passing the limit was not always enough;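 also: cells stimulated with the agonist NPW; 0% = agonist with vehicle and 100% = vehicle without agonist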
Target sequence (P48145 whole entry, looked up): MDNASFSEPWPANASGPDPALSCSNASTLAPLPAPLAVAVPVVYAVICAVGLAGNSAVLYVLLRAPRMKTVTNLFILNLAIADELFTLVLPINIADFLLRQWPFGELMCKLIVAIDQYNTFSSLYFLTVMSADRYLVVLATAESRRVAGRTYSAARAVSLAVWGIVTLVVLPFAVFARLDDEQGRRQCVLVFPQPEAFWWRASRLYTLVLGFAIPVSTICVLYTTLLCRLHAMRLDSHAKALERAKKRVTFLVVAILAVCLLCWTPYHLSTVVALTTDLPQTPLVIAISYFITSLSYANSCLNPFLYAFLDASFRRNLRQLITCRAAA
TAAR1 ag = human TAAR1 agonists, primary screen, Fluo-8 calcium fluorescence, CHO RD-HGA16 cells | vehicle wells 0%, saturating PEA agonist 100% | activation, % at 3 µM | 0.99% of 360,000 active;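 active = activation above the mean activation of all test compounds in the run plus 3 SD, cut at about 38% in these data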
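System: CHO RD-HGA16 cells carrying human TAAR1 plus Gα16; Incubation: 17-24 h seeding, 75 min 37 °C dye, 30 min RT; Measured by: Fluo-8 fluorescence, 5 s baseline then 140 s kinetic read; Control set: DMSO and PEA EC100; Replication: single well for each compound.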
OX1R antag-1 = OX1R (HCRTR1) antagonists, primary screen, fluorescence, CHO/OX1R cells, Fluo-8 calcium, orexin A; Orexin/Hypocretin receptor type 1 (Homo sapiens), O43613; Fluo-8 calcium fluorescence; inhibition, % at 5 µM; 0.43% of 330,000 active; AID 434989, 2010;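 active = inhibition above its plate's threshold, mean inhibition of all tested compounds on the plate plus 3 SD, cut at about 37% in these data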;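 also: 0% = orexin A challenge wells and 100% = SB-334867-A antagonist wells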
OX1R antag-2 = antagonists of human orexin 1 receptor (OX1R); inhibition, % at 6.6 µM; OX1R-expressing cells, FRET antagonist read-out; AID 485270, 2010; 1.8% of 330,000 active; Orexin/Hypocretin receptor type 1 (Homo sapiens), O43613; in the data active = inhibition mostly above about 38%, no sharp cut-off; inactive = mostly below about 40%;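 also: 0% = agonist challenge alone and 100% = reference antagonist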
OX1R HTRF conf = OX1R (HCRTR1) antagonists, confirmation, cell-based, HTRF. OX1R-expressing cells, HTRF antagonist assay. shares compounds with OX1R antag-2. 49% of 1,800 active. inhibition, % at 6.6 µM; in the data active = inhibition above about 55%;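 also: CHO cells expressing OX1R stimulated with orexin A at about EC80; 0% = agonist challenge alone and 100% = reference antagonist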
CHO-K1 HTRF = signal inhibition in parental CHO-K1 cells, counter-screen for OX1R antagonist project, cell-based, HTRF. shares compounds with OX1R antag-2. AID 493232, 2011. 48% of 1,800 active. inhibition, % at 6.6 µM. HTRF counterscreen; in the data active = inhibition above about 17%;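 also: 0% = agonist challenge with vehicle and 100% = vehicle alone without agonist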
Starred values were filed as active, the others as inactive; . = not tested or not shown.

SMILES | CHO parental Ca | TAAR1 antag | GPR7 antag | TAAR1 ag | OX1R antag-1 | OX1R antag-2 | OX1R HTRF conf | CHO-K1 HTRF
OCC[C@H]1C[C@H](O)[C@@H](O)[C@@]2(CCCO2)O1 | -8.4 | 2.5 | . | 5.0 | 4.8 | 14.3 | . | .
CSc1ccccc1NC(=O)CN(C)C(=O)c1ccc(NC(=O)c2cccs2)cc1 | -20.9 | 29.3 | . | 9.6 | -10.8 | 1.4 | . | .
CCCCC[n+]1ccn(C2=C([O-])c3ccccc3C(=O)/C2=N\S(=O)(=O)c2ccccc2)c1 | -31.1 | -2.9 | 5.7 | 2.0 | -30.1 | 99.7* | 46.9 | 52.3*
CCOC(=O)C1CCN(C(=O)c2ccccc2)c2scc(-c3ccccc3)c2C1=O (stereo not drawn) | . | 11.9 | . | 1.6 | . | . | . | .
O=C(NCc1ccccc1F)C1CCCN(c2cnccn2)C1 (stereo not drawn) | -5.8 | -21.2 | -14.3 | 7.2 | -4.7 | -0.2 | . | .
O=C(CC1OC(=O)c2ccccc21)NCC1COc2ccccc2O1 (stereo not drawn) | -16.4 | -15.1 | . | 0.4 | -17.7 | 11.5 | . | .
Cc1ccc(-n2c(SCC(=O)Nc3cccc(S(=O)(=O)NC4=NCCCCC4)c3)nc3ccccc3c2=O)cc1C | -13.1 | -13.3 | -4.5 | 2.1 | -2.6 | 11.2 | . | .
COc1ccc(C(=O)NCC(=O)N=Nc2c(O)n(Cc3ccccc3)c3ccccc23)cc1OC | -14.8 | 2.5 | -2.2 | 3.4 | -26.2 | 36.7 | . | .
Cc1ccc(Oc2c(C(N)=O)cc([N+](=O)[O-])cc2[N+](=O)[O-])cc1 | -2.8 | 0.1 | 1.4 | 1.8 | -3.3 | 104.6* | 79.6* | 76.5*
Cc1cc(CNC(=O)COc2ccc(F)cc2F)c2ccccc2n1 | -10.4 | -12.0 | -16.3 | 4.0 | -6.5 | 29.6 | . | .
CC(=O)C1=C(C)N(Cc2ccc(F)cc2)C(=S)NC1c1ccc(Br)cc1 (stereo not drawn) | . | 2.7 | . | 2.3 | . | . | . | .
N#CC1=C(N)Oc2c(oc(CO)cc2=O)C1c1ccsc1 (stereo not drawn) | 14.1 | -2.9 | -4.9 | 15.1 | 8.2 | 91.6* | 23.5 | 17.6*
Cc1ccc2[nH]c(=O)c(C(c3nnnn3CC3CCCO3)N3CCc4ccccc4C3)cc2c1 (stereo not drawn) | 1.7 | 0.2 | 15.0 | 26.6 | -8.6 | 18.7 | . | .
COCCn1c(SCC(=O)Nc2nc3ccccc3s2)nnc1-c1ccoc1C | -19.6 | -10.7 | -11.5 | 11.2 | -9.0 | 81.2* | 36.6 | 3.3
N#C/C(=N\Nc1ccc(Cl)cc1)C(=N)N1CCCCC1 | 17.0 | 4.0 | 19.5 | 5.8 | -23.3 | 77.0* | 18.1 | 10.7
OCC1(CCCc2ccccc2)CCN(C2CCSCC2)CC1 | -9.4 | 0.2 | 16.7 | 4.6 | -31.9 | 8.6 | . | .
COC(=O)c1ccccc1NC(=O)c1sc(N)nc1C | -4.5 | 8.6 | 1.0 | 2.8 | -28.0 | 21.4 | . | .
Cc1nc2ccc([N+](=O)[O-])cc2nc1C | -3.6 | -26.9 | 2.2 | 3.1 | 3.7 | 111.5* | 68.5* | 80.6*
Cc1c(Cl)c([N+](=O)[O-])nn1CCCC(=O)N(Cc1ccccc1)Cc1ccccc1 | -15.5 | 22.3 | 11.3 | 0.4 | 23.2 | 84.5* | 84.8* | 4.0
CCc1cc2c(=O)[nH]c(Cc3ccc(Cl)cc3)nc2s1 | -8.0 | -12.2 | -18.4 | 1.7 | -24.0 | -1.3 | . | .
O=C(Nc1nc2nc(-c3ccccc3)cc(-c3ccccc3)n2n1)c1ccco1 | -18.5 | 33.6 | -14.0 | 10.4 | -5.2 | 79.6* | 46.5 | 6.7
O=C(N/N=C/c1cccc([N+](=O)[O-])c1)c1cnccn1 | -2.2 | -6.8 | 1.2 | 1.2 | 8.9 | 106.3* | 42.8 | 61.0*
COc1ccc(/C=C/C(=O)O/N=C(\N)c2ccccc2)cc1OC | -22.7 | 3.0 | -9.6 | 4.3 | -4.1 | 81.4* | 25.6 | 9.2
C=CCOc1ccc(CNc2ccc3[nH]c(=O)[nH]c3c2)cc1OCC | -2.1 | -25.9 | 8.9 | 0.5 | -5.1 | 112.2* | 20.0 | 4.9
COc1ccc(CCNC(=O)c2cc3c(=O)n4ccccc4nc3n(CC3CCCO3)c2=N)cc1 (stereo not drawn) | . | -15.1 | . | 0.2 | . | . | . | .
SMILES | CHO parental Ca | TAAR1 antag | GPR7 antag | TAAR1 ag | OX1R antag-1 | OX1R antag-2 | OX1R HTRF conf | CHO-K1 HTRF
CCCn1c2c(c(=N)c3c1CCC3)CCC2 | -4.4 | 1.9 | -7.2 | 11.2 | -14.1 | 7.3 | . | .
c1ccc2c(c1)oc1c(NCc3ccc4c(c3)OCO4)ncnc12 | 18.6 | . | 2.5 | . | 28.9 | 88.5* | 81.8* | 4.0
CC(=O)N1CCc2cc(N=NC3=C(O)CCCC3=O)ccc21 | -2.9 | -10.5 | -5.9 | 13.9 | -7.4 | 151.9* | 74.0* | 81.7*
CC(=O)N1CCN(C(=O)COC(=O)COc2ccc(C#N)cc2)CC1 | 0.3 | -14.5 | . | 0.5 | -8.1 | 8.0 | . | .
Oc1ccccc1Nc1nc(NCC2CCCO2)c2ccccc2n1 (stereo not drawn) | -14.1 | 7.0 | -6.7 | 11.3 | -30.6 | 21.3 | . | .
COc1cc(C(=O)OCCCc2cc3ccccc3c(=O)o2)cc(OC)c1OC | -20.9 | 2.7 | . | 3.9 | -17.0 | 15.1 | . | .
NC(=O)c1ccc(SCC(=O)NC2CCCCC2)c([N+](=O)[O-])c1 | -1.1 | -15.8 | -10.0 | 1.2 | -9.9 | 76.9* | 28.9 | 35.1*
COc1ccccc1NC(=O)CS(=O)(=O)c1cccc2nsnc12 | -1.9 | -4.2 | -7.2 | 14.6 | -23.8 | 100.1* | 36.4 | 36.6*
NC(=O)NC(CC(=O)OCC(=O)Nc1nnc(-c2ccccc2)o1)c1ccc(Cl)cc1 (stereo not drawn) | . | -22.2 | . | 1.2 | . | . | . | .
CC(=O)NC1=C(Nc2ccc(N(C)C)cc2)C(=O)c2ccccc2C1=O | -9.9 | 0.2 | -14.5 | 2.6 | -13.1 | 119.6* | 65.9* | 92.0*
CC(C)(C)c1ccc(-c2cc(-c3ccccc3O)[nH]n2)cc1 | 2.5 | -16.8 | -4.0 | 6.7 | -18.6 | 16.5 | . | .
CCn1c2ccccc2c2cc([N+](=O)[O-])ccc21 | -29.6 | -7.4 | -7.7 | -0.2 | -39.1 | 21.5 | . | .
CC(=O)c1ccc(OC(C)C)c(CSC(=N)N)c1 | -9.7 | -9.5 | -5.8 | 30.2 | -6.7 | 14.9 | . | .
CN1CCc2c(sc(NC(=O)c3ccc([N+](=O)[O-])o3)c2C(N)=O)C1 | 1.2 | -24.3 | -3.8 | 1.6 | -3.0 | 90.4* | 40.0 | 31.2*

Screening results deposited in PubChem BioAssay by The Scripps Research Institute Molecular Screening Center.
